Active and inactive are the calls of the source. The rule behind the calls is not given here.
Experiments:
Staphylococcus aureus = assay: Antimicrobial activity against Staphylococcus aureus assessed as inhibition at 20 ug/6 mm disk after 1 to 2 days by agar diffusion assay; assay type: functional
Summary of the method: (§1)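 Standard agar diffusion: 6-mm paper disks loaded with 20 µg of compound were placed on inoculated plates. Inhibition-zone diameter (mm) was read after 1 and 2 days of growth.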

A-431 [1] = assay: Reduction in ROS in human A431 cells assessed as decrease in hydrogen peroxide level at 1 to 100 ng/ml after 1 hr by DCHFA assay; assay type: functional, cell-based
Summary of the method: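 A-431 cells (10^5 per well) were treated with a range of compound concentrations for 1 h. They were then loaded with DCHFA probe for 30 min in the dark. Fluorescence (ex 485/em 528 nm) was read immediately and expressed as arbitrary units per 10^5 cells.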

A-431 [2] = assay: Cytotoxicity against human A431 cells assessed as cell viability after 24 hrs incubation by MTT assay; assay type: functional, cell-based; conditions: A-431, 24 h
Summary of the method: (§2)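 Cell lines came from DSMZ; primary human fibroblasts served as non-cancer controls. Cells were grown in medium with 10% FCS, seeded at 50,000 cells/ml, and grown 2 days at 37 °C, 10% CO2. Serial dilutions were then added for 24 h. MTT (final 0.5 mg/ml) was added for 2 h. Formazan was pelleted, PBS-washed, dissolved in isopropanol/0.4% HCl and read at 590 nm. Two parallel experiments were run. IC50 was taken as the concentration giving 50% of untreated-control absorbance.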

Aspergillus niger = assay: Antimicrobial activity against Aspergillus niger assessed as inhibition at 20 ug/6 mm disk after 1 to 2 days by agar diffusion assay; assay type: functional; summary of the method: as §1
Mycolicibacterium phlei = assay: Antimicrobial activity against Mycobacterium phlei assessed as inhibition at 20 ug/6 mm disk after 1 to 2 days by agar diffusion assay; assay type: functional; summary of the method: as §1
Candida albicans = assay: Antimicrobial activity against Candida albicans assessed as inhibition at 20 ug/6 mm disk after 1 to 2 days by agar diffusion assay; assay type: functional; summary of the method: as §1
Pseudomonas aeruginosa = assay: Antimicrobial activity against Pseudomonas aeruginosa assessed as inhibition at 20 ug/6 mm disk after 1 to 2 days by agar diffusion assay; assay type: functional; summary of the method: as §1
[3] = Cytotoxicity against human fibroblasts assessed as cell viability after 24 hrs incubation by MTT assay; assay type: cell-based; conditions: Fibroblast; summary of the method: as §2
Micrococcus luteus = assay: Antimicrobial activity against Micrococcus luteus assessed as inhibition at 20 ug/6 mm disk after 1 to 2 days by agar diffusion assay; assay type: functional; summary of the method: as §1
MCF7 [4] = assay: Cytotoxicity against human MCF7 cells assessed as cell viability after 24 hrs incubation by MTT assay; assay type: functional, cell-based; conditions: MCF7, 24 h; summary of the method: as §2
Klebsiella pneumoniae = assay: Antimicrobial activity against Klebsiella pneumoniae assessed as inhibition at 20 ug/6 mm disk after 1 to 2 days by agar diffusion assay; assay type: functional; summary of the method: as §1
Saccharomyces cerevisiae = assay: Antimicrobial activity against Saccharomyces cerevisiae assessed as inhibition at 20 ug/6 mm disk after 1 to 2 days by agar diffusion assay; assay type: functional; summary of the method: as §1
[5] = Lipophilicity, log K of the compound by HPLC analysis
[6] = Octanol-water partition coefficient, log P of the compound by HPLC analysis; assay type: physicochemical
Summary of the method: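 Lipophilicity was measured by reversed-phase HPLC on a Nucleosil C18 column with isocratic water/methanol (3:1) at 0.5 ml/min and UV detection at 230 and 245 nm. Dead time was set with thiourea (t0 0.728 min). Retention factor was k = (tR − t0)/t0, and log P came from a calibration against at least six reference compounds.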

Escherichia coli = assay: Antimicrobial activity against Escherichia coli tolC assessed as inhibition at 20 ug/6 mm disk after 1 to 2 days by agar diffusion assay; assay type: functional; summary of the method: as §1
MCF7 [7] = assay: Cell cycle arrest in human MCF7 cells assessed as accumulation at G0/G1 phase after 30 mins by propidium iodide staining-based flow cytometric analysis; assay type: functional
Summary of the method: (§3)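 MCF-7 cells (10^6) were treated with compounds for 24 h alongside a methanol vehicle control. They were fixed in cold 70% methanol at 4 °C for one day, washed in PBS and permeabilised with 0.1% saponin in PBS. They were then stained with propidium iodide plus RNase (1 mg/ml) for 30 min, and DNA-content distribution was read by FACScan flow cytometry.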

MCF7 [8] = assay: Cell cycle arrest in human MCF7 cells assessed as accumulation at S phase […] by propidium iodide staining-based flow cytometric analysis; assay type: functional
A-431 [9] = assay: Reduction in ROS in human A431 cells assessed as decrease in hydrogen peroxide level at 0.1 to 10 ng/ml after 1 hr by DCHFA assay; assay type: functional, cell-based
Summary of the method: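 A-431 cells were seeded at 10^5 per well and exposed to a range of compound concentrations for 1 h. They were then loaded with DCHFA probe for 30 min in the dark. Fluorescence was read immediately at ex/em 485/528 nm and expressed as arbitrary units per 10^5 cells.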

MCF7 [10] = assay: Cell cycle arrest in human MCF7 cells assessed as accumulation at G2/M phase after 30 mins by propidium iodide staining-based flow cytometric analysis; assay type: functional; summary of the method: as §3
PtK2 [11] = assay: Induction of morphological changes in Potorous tridactylus PtK2 cells assessed as lysis of ER and disappearance of actin stress fiber after 24 hrs by immunofluorescence microscopy; assay type: functional, cell-based
Summary of the method: (§4)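 PtK2 cells were grown on coverslips and treated at semi-confluence for 24 h. Fixation was either 3.7% paraformaldehyde followed by 0.1% Triton X-100 for 5 min, or ice-cold methanol/acetone (50:50) for 10 min. ER was stained with anti-GRP94 and tubulin with anti-α-tubulin (primary and Alexa 488 secondary antibodies, 45 min each). Actin was stained with phalloidin-Alexa 594 for 45 min and nuclei with DAPI. Imaging was by fluorescence microscopy.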

PtK2 [12] = assay: Induction of morphological changes in Potorous tridactylus PtK2 cells assessed as loss of typical shape after 24 hrs by immunofluorescence microscopy; assay type: functional, cell-based; summary of the method: as §4

SMILES	Retention_time	log K [5]	logP [6]	diameter of the inhibition zone (DIZ) (Staphylococcus aureus)	Activity (A-431 [1])	IC50 (A-431 [2])	diameter of the inhibition zone (DIZ) (Aspergillus niger)	diameter of the inhibition zone (DIZ) (Mycolicibacterium phlei)	diameter of the inhibition zone (DIZ) (Candida albicans)	diameter of the inhibition zone (DIZ) (Pseudomonas aeruginosa)	IC50 [3]	diameter of the inhibition zone (DIZ) (Micrococcus luteus)	IC50 (MCF7 [4])	diameter of the inhibition zone (DIZ) (Klebsiella pneumoniae)	diameter of the inhibition zone (DIZ) (Saccharomyces cerevisiae)	diameter of the inhibition zone (DIZ) (Escherichia coli)	Activity (A-431 [9])	also measured
CC(C)(C)OC(=O)NCC(=O)OCC(=O)NCCC[Te]c1ccccc1	2.247 min	0.32	3.83	16 mm	–	10 µM	0 mm	14 mm	0 mm	0 mm	19 µM	7 mm	0.3 µM	15 mm	0 mm	12 mm	Dose-dependent effect	Activity (MCF7 [7]): 91.61%; Activity (MCF7 [8]): 4.61%; Activity (MCF7 [10]): 3.78%; Activity (PtK2 [11]): Active; Activity (PtK2 [12]): Active
COc1ccc(N(CC(=O)NCCC[Te]c2ccccc2)C(=O)/C=C/c2ccccc2)cc1	0.834 min	-0.84	1.31	11 mm	–	6 µM	0 mm	12 mm	0 mm	9 mm	5 µM	8 mm	2 µM	13 mm	0 mm	11 mm	Dose-dependent effect	–
COc1ccc(N(CC(=O)NCCC[Se]c2ccccc2)C(=O)/C=C/c2ccccc2)cc1	2.088 min	0.27	3.7	0 mm	inactive	≥ 100 µM	0 mm	0 mm	0 mm	0 mm	≥ 100 µM	0 mm	≥ 100 µM	0 mm	0 mm	0 mm	–	–

The next lines start with results.

Retention_time	log K [5]	logP [6]	SMILES	diameter of the inhibition zone (DIZ) (Staphylococcus aureus)	Activity (A-431 [1])	IC50 (A-431 [2])	diameter of the inhibition zone (DIZ) (Aspergillus niger)	diameter of the inhibition zone (DIZ) (Mycolicibacterium phlei)	diameter of the inhibition zone (DIZ) (Candida albicans)	diameter of the inhibition zone (DIZ) (Pseudomonas aeruginosa)	IC50 [3]	diameter of the inhibition zone (DIZ) (Micrococcus luteus)	IC50 (MCF7 [4])	diameter of the inhibition zone (DIZ) (Klebsiella pneumoniae)	diameter of the inhibition zone (DIZ) (Saccharomyces cerevisiae)	diameter of the inhibition zone (DIZ) (Escherichia coli)	Activity (A-431 [9])	also measured
1.407 min	-0.03	3.1	COc1ccc(N(CC(=O)NCCCSc2ccccc2)C(=O)c2ccccc2)cc1	0 mm	inactive	≥ 100 µM	0 mm	0 mm	0 mm	0 mm	≥ 100 µM	0 mm	≥ 100 µM	0 mm	0 mm	0 mm	–	–
1.412 min	-0.03	3.1	COc1ccc(N(CC(=O)NCCC[Se]c2ccccc2)C(=O)c2ccccc2)cc1	0 mm	inactive	≥ 100 µM	18 mm	0 mm	0 mm	0 mm	≥ 100 µM	0 mm	≥ 100 µM	0 mm	0 mm	0 mm	–	–
1.698 min	0.12	3.4	COc1ccc(N(CC(=O)NCCCSc2ccccc2)C(=O)C#Cc2ccccc2)cc1	0 mm	inactive	≥ 100 µM	0 mm	0 mm	0 mm	0 mm	≥ 100 µM	0 mm	≥ 100 µM	0 mm	0 mm	0 mm	–	–

Source: ChEMBL document CHEMBL3351600, “Sulfur, selenium and tellurium pseudopeptides: synthesis and biological evaluation” (Bioorg Med Chem, 2014)
